Assay [1] has as its system HT-29. Briefly: Cytotoxicity against human HT29 cells by MTT assay. The class given is functional, cell-based. On the technique in general: Tetrazolium assays rely on reduction of a dye to a coloured formazan, in cell work by metabolically active cells.
The test system of assay [2] is HT-29. Briefly: Induction of cell shrinkage in human HT29 cells after 2 hrs. It counts as functional, cell-based. Put shortly: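 HT-29 adenocarcinoma cells were incubated 2 h with compound alone. Morphology (shrinkage) was examined under the microscope against untreated control cells.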
Assay [3] has as its system HT-29. As to the kind of experiment: Cytotoxicity against human HT29 cells in presence of beta-glucuronidase by MTT assay. The class given is functional, cell-based.
Assay [4] relates to HT-29. Briefly: Induction of cell shrinkage in human HT29 cells after 2 hrs in presence of beta-glucuronidase. It counts as functional, cell-based. Put shortly:
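HT-29 adenocarcinoma cells were incubated 2 h with compound plus the enzyme beta-glucuronidase. Shrinkage was scored by microscopic examination of cell morphology against untreated control cells.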

Assay [5] has as its system HT-29. Briefly: Activation factor, ratio of IC50 for human HT29 cells to IC50 for human HT29 cells in presence of beta-glucuronidase. It counts as functional.

Calls of active or inactive are those of the source. The calls are words filed in the database; no cut-off is given here.

Consider `COc1cc2c(cc1O)N=C[C@@H]1CCCN1C2=O`, for which, in the assay with HT-29 [1], the IC50 is 30.19 µmol. In the assay on HT-29 [2], the outcome was Active.

Consider `COc1cc2c(cc1OCc1ccccc1)N(C(=O)OCc1ccc(O[C@@H]3O[C@H](C(=O)O)[C@@H](O)[C@H](O)[C@H]3O)c([N+](=O)[O-])c1)C(O)[C@@H]1CCCN1C2=O` (stereo partly specified), for which the values for the IC50 with HT-29 [1] and with HT-29 [3] were 5280 µmol and 41.68 µmol, respectively. Also, the outcome with HT-29 [2] was inactive. Moreover, in the assay on HT-29 [4], the result was Active. Also, in the assay on HT-29 [5], the “Ratio IC50” value is 126.67.

Take `COc1cc2c(cc1OCCCCCOc1cc3c(cc1OC)C(=O)N1CCC[C@H]1C(=O)N3)N=C[C@@H]1CCCN1C2=O`: the IC50 with HT-29 [1] stood at 8.12 µmol.

For the molecule `COc1cc2c(cc1OCCCCCOc1cc3c(cc1OC)C(=O)N1CCC[C@H]1C(O)N3C(=O)OCc1ccc(O[C@@H]3O[C@H](C(=O)O)[C@@H](O)[C@H](O)[C@H]3O)c([N+](=O)[O-])c1)NC(=O)[C@@H]1CCCN1C2=O` (stereo partly specified), the values for the IC50 with HT-29 [1] and in the assay on HT-29 [3] were 2690 µmol and 12.88 µmol, respectively. Moreover, in the assay with HT-29 [5], the “Ratio IC50” value is 208.85.

Values taken from ChEMBL document CHEMBL1157478, “Pyrrolo[2,1-c][1,4]benzodiazepine-beta-glucuronide prodrugs with a potential for selective therapy of solid tumors by PMT and ADEPT strategies” (Bioorg Med Chem Lett, 2008).
